Drawing on ChEMBL document CHEMBL5214894, “Biosynthetic Interrogation of Soil Metagenomes Reveals Metamarin, an Uncommon Cyclomarin Congener with Activity against Mycobacterium tuberculosis” (J Nat Prod, 2021), this text covers IC50 and MIC for three molecules.

The subject of assay [1] is Mycobacterium tuberculosis. Description: Antibacterial activity against Mycobacterium tuberculosis mc2 6206 harboring mLux plasmid infected in mouse J774.A1 cells assessed as inhibition of bacterial cell viability incubated for 72 hrs by multimode microplate reader analysis. Format: functional, organism-based. The note with it: mc2 6206, J774.A1, 72 h. In outline: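 Macrophages at (4–5) × 10^5 cells/mL in DMEM/10% FBS, seeded and left to adhere overnight. Infected at MOI 1:10 with mid-log bacteria for 4 h at 37 °C, 5% CO2. Medium supplemented with pantothenate and leucine, each 50 μg/mL. After PBS washes, compound added at 64 to 0.0004 μg/mL for 72 h. Luminescence read-out. IC50 by nonlinear regression. Triplicate; experiment repeated twice.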

In assay [2] the test system is Mycobacterium tuberculosis. In words: Antimycobacterial activity against multi drug-resistant Mycobacterium tuberculosis TN800 assessed as bacterial growth inhibition incubated for 6 days by Alamar blue staining based assay. Type of assay: functional. The note with it: TN800, 144 h, time 6 day. In outline:
(§1)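 Strains passaged at 37 °C in 7H9 with OADC, 0.2% glycerol and 0.02% tyloxapol to OD600 0.5–0.7, then diluted to OD600 0.005. Final test range 5 to 0.009 μg/mL. Rifampicin control. Incubated 6 days at 37 °C with 5% CO2. Tween 80 and Alamar Blue then added for 24 h. Absorbance read at 570 nm, normalized to 600 nm.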
A general note: The colour change of resazurin is a common sign of viable cells or microbes.

Assay [3] relates to Mycobacterium tuberculosis. In words: Antimycobacterial activity against multi drug-resistant Mycobacterium tuberculosis 565 assessed as bacterial growth inhibition incubated for 6 days by Alamar blue staining based assay. Type of assay: functional. The settings on record: Mycobacterium tuberculosis, 565, 144 h; time 6 day. The gist of the method:
as §1

In assay [4] the test system is Mycobacterium tuberculosis. Description: Antimycobacterial activity against multi drug-resistant Mycobacterium tuberculosis 7791 assessed as bacterial growth inhibition incubated for 6 days by Alamar blue staining based assay. The settings on record: Mycobacterium tuberculosis, 7791, 144 h; time 6 day. Format: functional. In outline:
as §1

In brackets after ≈: the same amount, converted by molar mass.

Consider `CO[C@H]1/C=C/O[C@@]2(C)Oc3c(C)c(O)c4c(O)c(c(/C=N/N5CCN(C)CC5)c(O)c4c3C2=O)NC(=O)/C(C)=C\C=C\[C@H](C)[C@H](O)[C@@H](C)[C@@H](O)[C@@H](C)[C@H](OC(C)=O)[C@@H]1C` [RIFAMPIN], for which the IC50 in assay [1] was 0.08 µg/mL (≈ 0.0972 µM).
`CO[C@@H](c1ccccc1)[C@H]1NC(=O)[C@H](C)NC(=O)[C@@H](CC(C)CO)N(C)C(=O)C(C(O)c2cn(C(C)(C)[C@@H]3CO3)c3ccccc23)NC(=O)[C@@H]([C@H](C)C=C(C)C)NC(=O)[C@@H](CC(C)C)N(C)C(=O)[C@@H](C(C)C)NC1=O` (stereo partly specified): the IC50 in assay [1] stood at 0.48 µg/mL (≈ 0.46 µM).
As to `C=CC(C)(C)n1cc(C(O)C2NC(=O)[C@H](C(C)C)NC(=O)[C@H](CC(C)C)N(C)C(=O)[C@H](C(C)C)NC(=O)C(C(OC)c3ccccc3)NC(=O)[C@H](C(C)C)NC(=O)C(CC(C)CO)N(C)C2=O)c2ccccc21` (stereo partly specified), in assay [1], the IC50 stood at 0.71 µg/mL (≈ 0.699 µM). For the same molecule, the MIC in assay [2], in assay [3] and in assay [4] was 0.08 µg/mL (≈ 0.0788 µM) throughout.

By IC50 is commonly meant the concentration at which inhibition is half-maximal. The MIC is the least concentration at which growth counts as inhibited.
